Data as given in ChEMBL document CHEMBL1149897, “Acylated triterpenoid saponins from Schima noronhae and their cell growth inhibitory activity” (J Nat Prod, 2008).
Active and inactive are the calls of the source. The calls are words filed in the database; no cut-off is given here.

Columns and labels:
Assay type in all cases: functional, cell-based
[1] = system: HT-29; experiment: Cytotoxicity against human HT29 cells after 24 hrs by fluorometric microculture assay; details: HT-29, 24 h
[2] = system: HCT-116; experiment: Cytotoxicity against human HCT116 cells after 24 hrs by fluorometric microculture assay; details: HCT-116, 24 h
[3] = system: HeLa; experiment: Cytotoxicity against human HeLa cells after 24 hrs by fluorometric microculture assay
Summary of the method: (§1)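 DLD1 grown in RPMI 1640 with 10% FBS; HeLa in IMDM with 5% FBS; both at 37 °C, 5% CO2. Cells (6 × 10^3 per well) exposed to a range of compound concentrations for 24 h at 37 °C. Medium then removed and viability read by FMCA on a fluorescence plate reader as percent of control-well fluorescence. IC50 derived; triplicate experiments.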

[4] = system: DLD-1; experiment: Cytotoxicity against human DLD1 cells after 24 hrs by fluorometric microculture assay; summary of the method: as §1

Structure (SMILES): C/C=C(/C)C(=O)O[C@H]1[C@H](O)C(C)(C)C[C@H]2C3=CC[C@@H]4[C@@]5(C)CC[C@H](O[C@@H]6O[C@H](C(=O)O)[C@@H](O)[C@H](O)[C@H]6O[C@@H]6O[C@@H](C)[C@H](O)[C@@H](O)[C@H]6O)C(C)(C)[C@@H]5CC[C@@]4(C)[C@]3(C)[C@@H](O)[C@@H](O)[C@]21COC(C)=O
- IC50 [1]: > 40 µg/mL
- IC50 [2]: > 40 µg/mL

Structure (SMILES): C/C=C(/C)C(=O)O[C@H]1[C@H](O)C(C)(C)C[C@H]2C3=CC[C@@H]4[C@@]5(C)CC[C@H](O[C@@H]6O[C@H](C(=O)O)[C@@H](O)[C@H](O)[C@H]6O[C@@H]6O[C@@H](C)[C@H](O)[C@@H](O)[C@H]6O)C(C)(C)[C@@H]5CC[C@@]4(C)[C@]3(C)[C@@H](O)[C@@H](O)[C@]21CO
- IC50 [1]: > 40 µg/mL
- IC50 [2]: > 40 µg/mL

Structure (SMILES): C/C=C(/C)C(=O)O[C@H]1[C@H](OC(C)=O)C(C)(C)C[C@H]2C3=CC[C@@H]4[C@@]5(C)CC[C@H](O[C@@H]6O[C@H](C(=O)O)[C@@H](O)[C@H](O)[C@H]6O[C@@H]6O[C@@H](C)[C@H](O)[C@@H](O)[C@H]6O)C(C)(C)[C@@H]5CC[C@@]4(C)[C@]3(C)[C@@H](O)[C@@H](O)[C@]21CO
- IC50 [1]: > 40 µg/mL
- IC50 [2]: > 40 µg/mL

Structure (SMILES): C/C=C(/C)C(=O)O[C@H]1CC(C)(C)C[C@H]2C3=CC[C@@H]4[C@@]5(C)CC[C@H](O[C@@H]6O[C@H](C(=O)O)[C@@H](O)[C@H](O[C@@H]7O[C@H](CO)[C@H](O[C@@H]8O[C@@H](C)[C@H](O)[C@@H](O)[C@H]8O)[C@H](O)[C@H]7O)[C@H]6O[C@@H]6O[C@H](CO)[C@@H](O)[C@H](O)[C@H]6O)C(C)(C)[C@@H]5CC[C@@]4(C)[C@]3(C)CC[C@@]12CO
- IC50 [3]: 3.8 µM
- Activity [4]: Active

Structure (SMILES): C/C=C(/C)C(=O)O[C@H]1CC(C)(C)C[C@H]2C3=CC[C@@H]4[C@@]5(C)CC[C@H](O[C@@H]6O[C@H](C(=O)O)[C@@H](O)[C@H](O[C@@H]7O[C@H](CO)[C@H](O[C@@H]8O[C@@H](C)[C@H](O)[C@@H](O)[C@H]8O)[C@H](O)[C@H]7O)[C@H]6O[C@@H]6O[C@H](CO)[C@@H](O)[C@H](O)[C@H]6O)C(C)(C)[C@@H]5CC[C@@]4(C)[C@]3(C)[C@@H](O)[C@@H](O)[C@@]12CO
- IC50 [3]: 5.5 µM
- Activity [4]: Active
